From ChEMBL document CHEMBL4715693, “Synthesis and antiviral properties of novel indole-based thiosemicarbazides and 4-thiazolidinones” (Bioorg Med Chem, 2016)
Values after ≈ are worked out from the molar mass of the structure shown.

How the values were obtained:
[1] = test system: Vesicular stomatitis virus; experiment: Antiviral activity against Vesicular stomatitis virus infected in human HeLa cells assessed as reduction in virus-induced cytopathic effect incubated for 3 to 6 days by light microscopic analysis; assay type: functional, organism-based
Method in brief: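 CPE reduction assay: virus and serial compound dilutions added together to subconfluent HeLa (vesicular stomatitis, Coxsackie B4, respiratory syncytial) or Vero (Coxsackie B4, Sindbis, Punta Toro) cultures. Incubated 3–6 days at 37 °C. Mean ± SEM of three independent tests.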

Coxsackievirus B4 [2] = experiment: Antiviral activity against Human coxsackievirus B4 infected in human HeLa cells assessed as reduction in virus-induced cytopathic effect incubated for 3 to 6 days by light microscopic analysis; assay type: functional, organism-based; conditions: Enterovirus B
Method in brief: (§1)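 CPE reduction assay: virus and serial compound dilutions added together to subconfluent HeLa (vesicular stomatitis, Coxsackie B4, respiratory syncytial) or Vero (Coxsackie B4, Sindbis, Punta Toro) cultures. Incubated 3–6 days at 37 °C. […] Mean ± SEM of three independent tests.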

[3] = test system: Respiratory syncytial virus; experiment: Antiviral activity against Respiratory syncytial virus infected in human HeLa cells assessed as reduction in virus-induced cytopathic effect incubated for 3 to 6 days by light microscopic analysis; assay type: functional, organism-based; method in brief: as §1
[4] = Cytotoxicity against human HeLa cells assessed as changes in cell morphology incubated for 3 to 6 days by light microscopic analysis; assay type: cell-based; conditions: time 3-6 day
Method in brief: (§2)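 Uninfected subconfluent cells (Vero or HeLa, as named) exposed to serial compound dilutions in parallel with the CPE assays, 37 °C, 3–6 days. Cell morphology examined by light microscopy; MCC = minimal concentration causing microscopically detectable changes in morphology.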

[5] = Selectivity index, ratio of MCC for human HeLa cells to EC50 for Human coxsackievirus B4 infected in human HeLa cells; assay type: toxicity, cell-based
Method in brief: (§3)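 HeLa cells infected concurrently with addition of serial compound dilutions, 3–6 days at 37 °C. CPE inhibition scored microscopically for EC50; MCC from minimal alteration of cell morphology by microscopy; index = MCC divided by EC50.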

Human respirovirus 3 = experiment: Antiviral activity against Human parainfluenza virus 3 infected in African green monkey Vero cells assessed as reduction in virus-induced cytopathic effect incubated for 3 to 6 days by light microscopic analysis; assay type: functional, organism-based; conditions: Human respirovirus 3, Vero
[6] = test system: Mammalian orthoreovirus 1; experiment: Antiviral activity against Mammalian orthoreovirus 1 infected in African green monkey Vero cells assessed as reduction in virus-induced cytopathic effect incubated for 3 to 6 days by light microscopic analysis; assay type: functional, organism-based; conditions: Mammalian orthoreovirus 1, Vero
Sindbis virus = experiment: Antiviral activity against Sindbis virus infected in African green monkey Vero cells assessed as reduction in virus-induced cytopathic effect incubated for 3 to 6 days by light microscopic analysis; assay type: functional, organism-based; method in brief: as §1
Coxsackievirus B4 [7] = experiment: Antiviral activity against Human coxsackievirus B4 infected in African green monkey Vero cells assessed as reduction in virus-induced cytopathic effect incubated for 3 to 6 days by light microscopic analysis; assay type: functional, organism-based; conditions: Enterovirus B; method in brief: as §1
Punta Toro virus = experiment: Antiviral activity against Punta Toro virus infected in African green monkey Vero cells assessed as reduction in virus-induced cytopathic effect incubated for 3 to 6 days by light microscopic analysis; assay type: functional, organism-based; method in brief: as §1
[8] = Cytotoxicity against African green monkey Vero cells assessed as changes in cell morphology incubated for 3 to 6 days by light microscopy; assay type: cell-based; conditions: chlorocebus sabaeus, time 3-6 day; method in brief: as §2
[9] = Selectivity index, ratio of MCC for African green monkey Vero cells to EC50 for Human coxsackievirus B4 infected in African green monkey Vero cells; assay type: toxicity
Human alphaherpesvirus 1 = experiment: Antiviral activity against Herpes simplex virus 1 infected in human HEL cells assessed as reduction in virus-induced cytopathic effect incubated for 3 to 6 days by light microscopic analysis; assay type: functional, cell-based; conditions: Human alphaherpesvirus 1, HEL
Human alphaherpesvirus 2 = experiment: Antiviral activity against Herpes simplex virus 2 infected in human HEL cells assessed as reduction in virus-induced cytopathic effect incubated for 3 to 6 days by light microscopic analysis; assay type: functional, cell-based; conditions: Human alphaherpesvirus 2, HEL
Vaccinia virus = experiment: Antiviral activity against Vaccinia virus infected in human HEL cells assessed as reduction in virus-induced cytopathic effect incubated for 3 to 6 days by light microscopic analysis; assay type: functional, organism-based; conditions: Orthopoxvirus vaccinia
[10] = test system: Human immunodeficiency virus 1; experiment: Antiviral activity against Human immunodeficiency virus 1 infected in human MT4 cells assessed as reduction in virus-induced cytopathic effect incubated for 3 to 6 days by light microscopic analysis; assay type: functional, organism-based; conditions: Human immunodeficiency virus 1, MT4
[11] = test system: Human immunodeficiency virus 2; experiment: Antiviral activity against Human immunodeficiency virus 2 infected in human MT4 cells assessed as reduction in virus-induced cytopathic effect incubated for 3 to 6 days by light microscopic analysis; assay type: functional, organism-based; conditions: Human immunodeficiency virus 2, MT4
Influenza A virus = experiment: Antiviral activity against influenza A virus infected in dog MDCK cells assessed as reduction in virus-induced cytopathic effect incubated for 3 to 6 days by light microscopic analysis; assay type: functional, organism-based; conditions: Influenza A virus, MDCK
Method in brief: (§4)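 MDCK cells, subconfluent, received influenza A or B virus together with serial compound dilutions. Incubated 3–6 days at 35 °C.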

Influenza B virus = experiment: Antiviral activity against influenza B virus infected in dog MDCK cells assessed as reduction in virus-induced cytopathic effect incubated for 3 to 6 days by light microscopic analysis; assay type: functional, organism-based; method in brief: as §4
Feline coronavirus = experiment: Antiviral activity against Feline coronavirus infected in cat CRFK cells assessed as reduction in virus-induced cytopathic effect incubated for 3 to 6 days by light microscopic analysis; assay type: functional, organism-based; conditions: Alphacoronavirus 1, CRFK
Felid alphaherpesvirus 1 = experiment: Antiviral activity against Feline herpesvirus infected in cat CRFK cells assessed as reduction in virus-induced cytopathic effect incubated for 3 to 6 days by light microscopic analysis; assay type: functional, organism-based; conditions: Felid alphaherpesvirus 1, CRFK
[12] = Cytotoxicity against human HEL cells assessed as changes in cell morphology incubated for 3 to 6 days by light microscopy; assay type: cell-based; conditions: time 3-6 day
Method in brief: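 Human embryonic lung fibroblasts incubated with serial compound dilutions alongside the antiviral assays, 37 °C, 3–6 days. Morphology inspected by light microscopy; minimal cytotoxic concentration taken as lowest concentration giving minimal morphological change.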

[13] = Cytotoxicity against dog MDCK cells assessed as changes in cell morphology incubated for 3 to 6 days by light microscopy; assay type: cell-based, Canis lupus familiaris; conditions: time 3-6 day
[14] = Cytotoxicity against cat CRFK cells assessed as reduction in cell viability incubated for 3 to 6 days by MTS assay; assay type: cell-based, Felis catus; conditions: crfk, time 3-6 day
Method in brief: (§5)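 CRFK or MT4 cells were exposed to serial compound dilutions alongside the antiviral assays for 3–6 days at 37 °C.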

MT4 = experiment: Cytotoxicity against human MT4 cells assessed as reduction in cell viability incubated for 3 to 6 days by MTS assay; assay type: cell-based; conditions: time 3-6 day; method in brief: as §5
[15] = Selectivity index, ratio of MCC for human HeLa cells to EC50 for Respiratory syncytial virus infected in human HeLa cells; assay type: toxicity, cell-based; method in brief: as §3
[16] = Selectivity index, ratio of MCC for African green monkey Vero cells to EC50 for Sindbis virus infected in African green monkey Vero cells; assay type: toxicity

| Structure (SMILES) | EC50 [1] [µg/mL] | EC50 (Coxsackievirus B4 [2]) [µg/mL] | EC50 [3] [µg/mL] | MCC [4] [µg/mL] | selectivity ratio [5] | EC50 (Human respirovirus 3) [µg/mL] | EC50 [6] [µg/mL] | EC50 (Coxsackievirus B4 [7]) [µg/mL] | EC50 (Punta Toro virus) [µg/mL] | selectivity ratio [9] | EC50 (Human alphaherpesvirus 1) [µg/mL] | EC50 (Human alphaherpesvirus 2) [µg/mL] | EC50 (Vaccinia virus) [µg/mL] | EC50 [10] [µg/mL] | EC50 [11] [µg/mL] | EC50 (Influenza A virus) [µg/mL] | EC50 (Influenza B virus) [µg/mL] | EC50 (Feline coronavirus) [µg/mL] | EC50 (Felid alphaherpesvirus 1) [µg/mL] | MCC [12] [µg/mL] | also measured |
| --- | --- | --- | --- | --- | --- | --- | --- | --- | --- | --- | --- | --- | --- | --- | --- | --- | --- | --- | --- | --- | --- |
| CNC(=S)NNC(=O)c1[nH]c2ccc(F)cc2c1-c1ccccc1 | > 100 | 2.1 (≈ 6.13 µM) | > 100 | 20 | 9 | > 100 | > 100 | 1.7 (≈ 4.96 µM) | > 100 | 12 | > 100 | > 100 | > 100 | > 100 | > 100 | > 100 | > 100 | > 100 | > 100 | 20 | EC50 (Sindbis virus): > 100 µg/mL; MCC [8]: 20 µg/mL; MCC [13]: 20 µg/mL; CC50 [14]: 7.5 µg/mL (≈ 21.9 µM); CC50 (MT4): 18 µg/mL (≈ 52.6 µM) |
| CCCNC(=S)NNC(=O)c1[nH]c2ccc(F)cc2c1-c1ccccc1 | > 100 | 1.1 (≈ 2.97 µM) | ≥ 2.3 | 20 | 18 | > 100 | > 100 | 1.8 (≈ 4.86 µM) | > 100 | 56 | > 100 | > 100 | > 100 | > 100 | > 100 | > 100 | > 100 | > 100 | > 100 | 20 | selectivity ratio [15]: ≥ 9; EC50 (Sindbis virus): 6.5 µg/mL (≈ 17.5 µM); selectivity ratio [16]: 15; MCC [13]: 0.8 µg/mL; CC50 [14]: 9.7 µg/mL (≈ 26.2 µM); CC50 (MT4): 11 µg/mL (≈ 29.7 µM) |
| C=CCNC(=S)NNC(=O)c1[nH]c2ccc(F)cc2c1-c1ccccc1 | > 100 | 1.5 (≈ 4.07 µM) | ≥ 4 | 20 | 13 | > 100 | > 100 | 2 (≈ 5.43 µM) | > 100 | 10 | > 100 | > 100 | > 100 | > 100 | > 100 | > 100 | > 100 | > 100 | > 100 | 20 | selectivity ratio [15]: ≥ 5; EC50 (Sindbis virus): ≥ 4 µg/mL; MCC [8]: 20 µg/mL; selectivity ratio [16]: ≥ 5; MCC [13]: 4 µg/mL; CC50 [14]: 8.6 µg/mL (≈ 23.3 µM) |
| CCNC(=S)NNC(=O)c1[nH]c2ccc(F)cc2c1-c1ccccc1 | > 100 | 0.87 (≈ 2.44 µM) | ≥ 4 | 20 | 23 | > 100 | > 100 | 0.4 (≈ 1.12 µM) | > 100 | 50 | > 100 | > 100 | > 100 | > 100 | > 100 | > 100 | > 100 | > 100 | > 100 | 20 | selectivity ratio [15]: ≥ 5; MCC [8]: 20 µg/mL; selectivity ratio [16]: 6; MCC [13]: 4 µg/mL; CC50 [14]: 2.9 µg/mL (≈ 8.14 µM); CC50 (MT4): 14 µg/mL (≈ 39.3 µM) |
